Test results taken from ChEMBL document CHEMBL1134474, “Synthesis and biological evaluation of novel A-ring modified hexacyclic camptothecin analogues” (J Med Chem, 2001).
pIC50: −log10 of the molar value.

Assays:
[1] = Antitumor activity against MTW28 WiDr xenografts in nude mice at a dose of 10 umol/kg; assay type: functional, Mus musculus
In short: (§1)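 Treatment started about 3 weeks after transplant, at tumor weight 100 to 200 mg. 12 mice per group. Suspended in 0.5% CMC aqueous solution, given i.p. q4d×8 at 10 µmol/kg per injection. Calipers, V = 1/2 × a × b2. Read-outs on day 28: MTW, RTG (MTW28/MTW0), IR = (1 − RTG treated/RTG control) × 100. PR means 50% or greater regression.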

[2] = Percentage of complete regression (CR) against WiDr xenografts in nude mice at a dose of 10 umol/kg; assay type: functional, Mus musculus; in short: as §1
WiDr = experiment: In Vitro cytotoxicity against human colon cancer cell line (WiDr); assay type: functional, cell-based
In short: (§2)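 Cells grown in RPMI 1640 with 10% heat-inactivated FBS and penicillin-streptomycin, at 37 °C under 5% CO2. Seeding density set per line from growth curves. Eight concentrations diluted from DMSO stock, 4 days exposure. MTT added for 4 h, formazan dissolved in DMSO, absorbance at 550 nm. […] Three or more determinations.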

DNA topoisomerase 1 = biological target: T1, DNA topoisomerase 1 (Mus musculus, UniProt Q04750); experiment: Average concentration to cause 50% inhibition of topo 1 using the cleavable complex assay
T1 sequence (Q04750 whole entry): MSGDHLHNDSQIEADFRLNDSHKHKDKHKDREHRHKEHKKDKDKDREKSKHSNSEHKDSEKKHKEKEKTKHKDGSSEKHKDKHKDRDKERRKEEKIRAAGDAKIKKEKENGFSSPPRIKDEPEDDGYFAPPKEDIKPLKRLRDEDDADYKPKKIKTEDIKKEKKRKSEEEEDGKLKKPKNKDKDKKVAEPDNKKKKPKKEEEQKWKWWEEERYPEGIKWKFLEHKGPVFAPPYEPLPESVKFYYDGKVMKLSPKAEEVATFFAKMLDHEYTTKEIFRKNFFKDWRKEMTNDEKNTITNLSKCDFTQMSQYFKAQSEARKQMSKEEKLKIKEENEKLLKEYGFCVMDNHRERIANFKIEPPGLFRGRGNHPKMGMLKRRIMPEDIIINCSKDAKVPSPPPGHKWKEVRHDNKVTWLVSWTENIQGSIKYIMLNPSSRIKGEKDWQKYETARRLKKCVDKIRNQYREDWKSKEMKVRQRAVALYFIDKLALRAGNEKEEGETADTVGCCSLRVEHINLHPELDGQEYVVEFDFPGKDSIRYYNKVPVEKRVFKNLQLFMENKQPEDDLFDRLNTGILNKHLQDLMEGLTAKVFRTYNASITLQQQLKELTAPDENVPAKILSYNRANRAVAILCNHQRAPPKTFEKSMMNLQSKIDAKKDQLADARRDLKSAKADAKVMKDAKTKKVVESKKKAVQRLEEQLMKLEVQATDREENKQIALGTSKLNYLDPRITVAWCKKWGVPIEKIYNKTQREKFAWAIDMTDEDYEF

NCI-H128 = experiment: In Vitro cytotoxicity against human lung cancer cell line (H128); assay type: functional, cell-based; in short: as §2
[3] = Percentage of inhibition rate (IR) against WiDr xenografts in nude mice at a dose of 10 umol/kg; assay type: functional, Mus musculus; in short: as §1
[4] = Relative tumor growth (RTG), calculated by dividing MTW28 by that on day 0 (MTW0) against WiDr xenografts in nude mice at a dose of 10 umol/kg; assay type: functional, Mus musculus; in short: as §1
MKN-45 = experiment: In Vitro cytotoxicity against human stomach cancer cell line (MKN45); assay type: functional, cell-based; in short: as §2
A549 = experiment: In Vitro cytotoxicity against human lung cancer cell line (A549); assay type: functional, cell-based; in short: as §2
SK-OV-3 = experiment: In Vitro cytotoxicity against human ovarian cancer cell line (SK-OV-3); assay type: functional, cell-based; in short: as §2
[5] = biological target: Acetylcholinesterase (Homo sapiens) (UniProt P22303); experiment: Percent inhibition of acetylcholinesterase using ATCh1 as a substrate; parameters: concentration or dose not given beside the values; conditions: concentration not given here
In short: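 AChE (0.05 unit) with 10 mM DTNB and compound at 2 µM in 0.1 M potassium phosphate pH 8.0, preincubated 15 min at 37 °C. Reaction started with 85 µM acetylthiocholine iodide, 15 min at 37 °C. Absorbance at 412 nm, expressed as percent of colour without compound. Three or more determinations.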

SK-BR-3 = experiment: In Vitro cytotoxicity against human breast cancer cell line (SK-BR-3); assay type: functional, cell-based; in short: as §2
[6] = Antitumor activity against MTW0 WiDr xenografts in nude mice at a dose of 10 umol/kg; assay type: functional, Mus musculus; in short: as §1
[7] = Percentage of 50% or greater regression (PR) against WiDr xenografts in nude mice at a dose of 10 umol/kg; assay type: functional, Mus musculus; in short: as §1

Acetylcholinesterase (Homo sapiens), sequence (P22303 whole entry): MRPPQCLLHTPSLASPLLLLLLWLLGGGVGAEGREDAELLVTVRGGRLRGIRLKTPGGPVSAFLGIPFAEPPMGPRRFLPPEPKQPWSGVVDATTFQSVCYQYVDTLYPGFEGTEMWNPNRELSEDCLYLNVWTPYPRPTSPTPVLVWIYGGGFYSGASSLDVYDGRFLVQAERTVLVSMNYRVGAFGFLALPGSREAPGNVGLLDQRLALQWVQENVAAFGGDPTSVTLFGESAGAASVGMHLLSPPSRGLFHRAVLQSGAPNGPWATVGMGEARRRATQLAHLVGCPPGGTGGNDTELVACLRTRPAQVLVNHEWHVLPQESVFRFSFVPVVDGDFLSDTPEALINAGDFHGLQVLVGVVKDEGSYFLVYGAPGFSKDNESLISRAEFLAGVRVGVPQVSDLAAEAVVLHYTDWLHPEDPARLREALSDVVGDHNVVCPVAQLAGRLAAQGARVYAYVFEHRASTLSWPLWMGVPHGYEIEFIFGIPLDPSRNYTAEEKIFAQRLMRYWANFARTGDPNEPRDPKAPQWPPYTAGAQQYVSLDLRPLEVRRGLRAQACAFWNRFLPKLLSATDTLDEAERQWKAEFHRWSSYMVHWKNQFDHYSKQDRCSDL

Compound	Activity [1]	CR [2]	pIC50 (WiDr)	pIC50 (DNA topoisomerase 1)	pIC50 (NCI-H128)	IR [3]	RTG [4]	pIC50 (MKN-45)	pIC50 (A549)	pIC50 (SK-OV-3)	inhibition [5]	pIC50 (SK-BR-3)	Activity [6]	PR [7]
CCc1c2c(nc3ccc4c(c13)NCCO4)-c1cc3c(c(=O)n1C2)COC(=O)[C@]3(O)CC	21 mg	75%	7.80	5.30	8.15	98.6%	0.12	7.70	7.85	7.85	12%	7.89	176 mg	25%
CCc1c2c(nc3ccc4c(c13)N(C)CCO4)-c1cc3c(c(=O)n1C2)COC(=O)[C@]3(O)CC	–	–	6.87	2.80	7.12	–	–	6.82	7.07	6.85	19%	6.97	–	–
CCc1c2c(nc3ccc(O)cc13)-c1cc3c(c(=O)n1C2)COC(=O)[C@]3(O)CC [7-ETHYL-10-HYDROXYCAMPTOTHECIN]	27 mg	75%	7.85	5.40	8.22	98.2%	0.15	8.10	7.80	7.96	13%	8.40	177 mg	8%
CC[C@@]1(O)C(=O)OCc2c1cc1n(c2=O)Cc2cc3c(CN(C)C)c(O)ccc3nc2-1 [TOPOTECAN]	–	–	7.25	–	7.51	–	–	7.42	7.27	7.32	20%	7.59	–	–
CC[C@@]1(O)C(=O)OCc2c1cc1n(c2=O)Cc2cc3c4c(cc(CN(C)C)c3nc2-1)OCCN4	–	–	5.50	–	5.07	–	–	5.02	5.09	5.06	–	–	–	–
CC[C@@]1(O)C(=O)OCc2c1cc1n(c2=O)Cc2cc3c4c(ccc3nc2-1)OCCN4CCN	–	–	6.38	3.88	6.76	–	–	6.27	6.29	6.27	17%	6.38	–	–
CC[C@@]1(O)C(=O)OCc2c1cc1n(c2=O)Cc2cc3c4c(ccc3nc2-1)OCCN4	–	–	7.64	4.39	7.89	–	–	7.70	7.64	7.55	13%	7.72	–	–
CC[C@@]1(O)C(=O)OCc2c1cc1n(c2=O)Cc2cc3ccccc3nc2-1 [CAMPTOTHECIN]	–	–	7.77	4.40	7.74	–	–	7.77	7.85	7.70	23%	7.70	–	–
CC[C@@]1(O)C(=O)OCc2c1cc1n(c2=O)Cc2cc3c4c(ccc3nc2-1)OCCN4C	–	–	7.64	4.68	8.00	–	–	7.72	7.68	7.59	14%	7.60	–	–
CC[C@@]1(O)C(=O)OCc2c1cc1n(c2=O)Cc2cc3c4c(ccc3nc2-1)OCCN4CC#N	–	–	7.52	4.80	7.85	–	–	7.40	7.43	7.49	20%	7.77	–	–
CC[C@@]1(O)C(=O)OCc2c1cc1n(c2=O)Cc2cc3c4c(cc(CN5CCOCC5)c3nc2-1)OCCN4	–	–	5.27	–	5.13	–	–	4.81	5.02	4.98	–	–	–	–
CCN1CCOc2ccc3nc4c(cc3c21)Cn1c-4cc2c(c1=O)COC(=O)[C@]2(O)CC	–	–	7.68	4.92	7.89	–	–	7.72	7.77	7.72	9%	7.80	–	–
